Assay outcomes from PubChem BioAssay.
MT stabilize HCS = stabilizes microtubules in HeLa cells; % tubulin-high responders, % at 10 µM; HeLa tubulin immunostaining HCS, 24 h; share of cells brighter than vehicle mean+2SD; AID 2205; 0.83% of 200,000 active;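 active means plate Z-score above 3 for both tubulin-high and condensed-nucleus cell shares, with cell loss under 80%, at 10 µM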;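 further: anti alpha tubulin signal scored within the nucleus-defined area of each cell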
HSV replic up = HSV replication enhancement | HSV replication augmentation in cells, fold increase | maximum fold increase | 0.005% of 220,000 active; in the data active means maximum fold increase above about 1.5; inconclusive means no clear call, values can overlap the other calls; tested in PC3 cells
bCat nuc transl = alters nuclear translocation of beta-catenin in HeLa cells; 0.3% of 190,000 active; nuclear translocation activity, % at 5 µM; immunofluorescence imaging;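 active means nuclear translocation activity above 50% at 5 µM, with a well cell count of 50 or more; inconclusive means wells under 50 cells across six images, flagged as toxic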;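 further: per-cell ratio of nuclear to cytoplasmic median beta-catenin stain intensity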
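test system = HeLa cells, endogenous beta-catenin | dosing = single 5 µM dose plus 0.02–20 µM confirmation series | times = compound treatment 24 h, 37°C, 5% CO2 | technique = beta-catenin immunofluorescence imaging with DAPI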
Dynein cargo inh = dynein cargo transport inhibition; 3617.4 mouse cells, GR-EGFP nuclear translocation imaging; test concentration mostly 20 µM; stimulated with dexamethasone, 1 µM; hits give low values; z-score, hits read low; 0.47% of 220,000 active; AID 1381;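 active means plate z-score of nuclear minus cytoplasmic receptor signal below a set negative limit, without overly bright fluorescence or cell loss, cut at about -3.5 in these data, passing the limit was not always enough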;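 further: z-score of nuclear minus cytoplasmic ring GR-EGFP intensity difference per well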
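Buffer or medium: tet-free, stripped-serum medium; reagent: dexamethasone at 1.0 µM final, 30 min; incubation: 48 h induction, 1 h compound, 30 min dex at 37 °C; measured by: formaldehyde fixation, Hoechst nuclear stain, 10x automated fluorescence imaging; read-out: nuclear-to-cytoplasmic GR-EGFP distribution per well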
Lmaj promast = inhibitors of Leishmania major promastigote growth | Leishmania major promastigotes, resazurin fluorescence viability | inhibition, % at 10 µM | 9% of 200,000 active | AID 1063; in the data active means inhibition above about 50%;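 further: promastigotes grown with compound for 44 hours at 28 °C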
Of the large screens only hits and unclear results are named; the others gave an inactive call. Only some compounds are listed: those with a hit (about 8.9% of all), similar ones and a draw of the others.

COc1cc(C(=O)N/N=C(\c2ccccc2)c2ccccn2)cc(OC)c1OC	Lmaj promast 99.5
COc1ccc2c(c1)[nH]c1c(=O)n(Cc3ccco3)cnc12	none (no result: HSV replic up)
CCOC(=O)c1c(CN2CCCCC2)n(C)c2cc(Br)c(OC)cc12	Lmaj promast 99.4
CCC(C)Oc1ccccc1C1CC(=O)NC2=C1C(=O)CCC2 (stereo unspecified)	MT stabilize HCS 60
CCc1cc2c(=O)c(-c3ccc4c(c3)OCCO4)coc2cc1OC(=O)c1ccco1	none
O=C1SC(SCc2ccccc2)=N/C1=C\c1ccco1	none
CC1CCc2ccc(F)cc2N1S(=O)(=O)c1cccs1 (stereo unspecified)	Lmaj promast 95.7
COc1ccc(CCn2c(C3CCCCC3)nc3c(c(=O)c4ccccc4n3C)c2=O)cc1	bCat nuc transl 51 (no result: MT stabilize HCS, Lmaj promast)
O=[N+]([O-])c1ccccc1-c1cc(-c2ccccc2O)n[nH]1	Lmaj promast 58
COC(=O)[C@@H]1CCCN1C(=O)CCc1nnc(C2CCCCC2)o1	none
O=C(O)CC1(CC(=O)NCc2ccccn2)CCCCC1	none (no result: MT stabilize HCS, Lmaj promast)
CSc1ccc(/C=N/NC(=O)c2cccs2)cc1	none (no result: MT stabilize HCS, Lmaj promast)
S=C(c1cn(CCOc2cccc3ccccc23)c2ccccc12)N1CCCC1	Lmaj promast 95
CC1CCCN(CC(O)COc2ccc(Cl)cc2)C1 (stereo unspecified)	Lmaj promast 91
Cc1cc(Cl)cc(Cl)c1CNc1c([N+](=O)[O-])c(=O)oc2ccccc12	none (no result: bCat nuc transl)
CCc1ccc(OCC(=O)NC(NC(=S)Nc2ccc(Cl)cc2)C(Cl)(Cl)Cl)cc1 (stereo unspecified)	Lmaj promast 61
O=C(NCC1CCCO1)C1CCC(N2C(=O)c3ccccc3C2=O)CC1 (stereo unspecified)	none
CC(C)N=c1scc(-c2ccco2)n1/N=C/c1ccc(O)c(O)c1	Lmaj promast 99
O=C(Nc1ccncc1)c1cccs1	Lmaj promast 58.7
COc1ccc(CC(=O)N2N=C(c3ccncc3)CC2(O)C(F)(F)F)cc1 (stereo unspecified)	MT stabilize HCS 14.9
CCN(CC)S(=O)(=O)c1cccc(NC(=O)Nc2cccc(C(F)(F)F)c2)c1	Lmaj promast 100 (no result: bCat nuc transl)
Cc1cccc(N2CCN(C(=S)Nc3ccc4nc(N5CCN(C)CC5)cc(C)c4c3)CC2)c1C	Lmaj promast 101
CCn1ccnc1CN(C)Cc1nc(-c2ccccc2)no1	none
Cc1ccc(NC2=CC(=O)C(=O)c3ccccc32)cc1	Lmaj promast 99 (no result: bCat nuc transl)
Cn1c(Cn2c(=O)sc3ccccc32)nnc1SCc1ccc(F)cc1	none
Cc1nn(-c2ccccc2)cc1/C=N/NC(=O)c1cccs1	none (no result: MT stabilize HCS, Lmaj promast)
CCN1CCN(Cc2c(O)ccc3c2O/C(=C\C=C\c2ccccc2OC)C3=O)CC1	HSV replic up inconclusive, Lmaj promast 69
COc1ccc(O)c(N)c1	Lmaj promast 98
COc1ccc(/C=C/C(=O)Nc2cc(S(=O)(=O)N3CCCCC3)ccc2N2CCCCC2)cc1OC	Lmaj promast 97 (no result: bCat nuc transl)
c1ccc2c(N3CCCCCC3)nc(-c3ccncc3)nc2c1	Lmaj promast 87
CCOC(=O)COc1ccc(C)cc1-c1ccno1	none
COc1ccc(S(=O)(=O)N2CCCCCC2)cc1NC(=O)Cc1cc(OC)c(OC)c(OC)c1	Lmaj promast 100
O=C(Nc1ccc(Cc2ccncc2)cc1)C1CCC(N2C(=O)C3C4C=CC(C4)C3C2=O)CC1 (stereo unspecified)	Lmaj promast 62.3 (no result: bCat nuc transl)
Cc1cc(NC(=O)CSc2nc(-c3ccco3)cc(C(F)(F)F)n2)n(-c2ccccc2)n1	MT stabilize HCS 44
COc1ccc(-c2nnc3n2-c2ccccc2SC3)cc1OC	none
CNC(=O)NC(=O)C(C)OC(=O)c1ccc(Cl)c(S(=O)(=O)Nc2ccc(F)cc2)c1 (stereo unspecified)	none (no result: MT stabilize HCS, Lmaj promast)
C=CCC(C=C)[N+]1(CC(=O)OC)CCCCC1 (stereo unspecified)	none
O=C(Nc1ccc(N2CCN(C(=O)c3ccccc3)CC2)cc1)c1ccc([N+](=O)[O-])o1	MT stabilize HCS 15, Lmaj promast 101
CCc1ccc(OCC(=O)NCCN(C)C)c(Br)c1	Lmaj promast 96 (no result: bCat nuc transl)
Cc1onc(-c2c(F)cccc2Cl)c1C(=O)NC(=S)Nc1c(C)n(C)n(-c2ccccc2)c1=O	none
CCOc1ccc(S(=O)(=O)N2CCCCC2)c(C)c1C	Lmaj promast 82
Cc1cc(C)n(CC(C)NC(=O)CCc2nnc(CCc3ccccc3)o2)n1 (stereo unspecified)	none
O=C(c1ccc(Br)s1)N1CCN(Cc2ccc3c(c2)OCO3)CC1	Lmaj promast 82
O=C(Nc1cccc(S(=O)(=O)N2CCOCC2)c1)c1ccco1	Lmaj promast 93
COc1cc(C(=O)Nc2ccc(S(=O)(=O)Nc3cc(C)on3)cc2)cc(OC)c1OC	none
COc1ccccc1N1CCN(C(=O)COc2ccc(C)cc2Br)CC1	none
O=C(Nc1cccnc1)c1cccs1	none (no result: bCat nuc transl)
COc1ccc2[nH]c(=O)c(CNc3ccccc3C)cc2c1	none (no result: MT stabilize HCS, Lmaj promast)
COc1cc(/C=N/NC(=O)c2csc3c2CCCC3)cc(OC)c1O	none
O=C(Nc1ccc2c(c1)OCO2)N1CCN(c2ncccn2)CC1	none
COc1ccc(OC)c(-c2csc(NC(=O)CSc3ccc(Br)cc3)n2)c1	Lmaj promast 53.5
NNc1nc2c(-c3ccc(Cl)cc3)nnn2c2ccccc12	HSV replic up inconclusive, Lmaj promast 86
C/C=C/c1ccc(OCCOc2cc(C=O)ccc2OC)c(OC)c1	Lmaj promast 85
COC(=O)c1ccc(NC(CC(C)C)C(=O)OC)c([N+](=O)[O-])c1 (stereo unspecified)	Lmaj promast 52
Cc1ccc(CN2CCN(/N=C/c3ccc(Cl)c([N+](=O)[O-])c3)CC2)cc1	Lmaj promast 95
NC(N)=N/N=C/c1cccc(Cl)c1Cl	Lmaj promast 100
COc1ccccc1NC(=O)N(Cc1ccc2c(c1)OCO2)Cc1nc2ccccc2c(=O)[nH]1	none
OCCN1CCN(CC(O)COCCOc2ccc(Br)cc2)CC1 (stereo unspecified)	none
O=C(O)/C=C/c1ccc(S(=O)(=O)Nc2ccc(OCc3ccccc3)cc2)cc1	none (no result: MT stabilize HCS, Lmaj promast)
COc1ccc(C(CC(=O)NCc2ccccc2)Sc2n[nH]c(-c3ccc(Cl)cc3)n2)cc1 (stereo unspecified)	Lmaj promast 52.4
Cc1cnc(C(=O)Nc2cccc3cccnc23)cn1	Lmaj promast 97 (no result: HSV replic up)
COc1ccc(C2c3ccc(O)cc3Oc3ncn(CC(C)C)c(=N)c32)cc1 (stereo unspecified)	none (no result: MT stabilize HCS, Lmaj promast)
Cc1cc(F)ccc1S(=O)(=O)N(C(=O)c1ccncc1)c1ccc(OC(=O)c2ccncc2)cc1	none
c1ccc(OCCOCCN2CCN(C(c3ccccc3)c3ccccc3)CC2)cc1	none
Cc1cc(Cl)c(OCCN2C(=O)NC(C)(C)C2=O)c(Br)c1	Lmaj promast 63 (no result: bCat nuc transl)
Oc1ccc(Br)cc1C=Nc1ccc2c3c(cccc13)CC2	HSV replic up inconclusive, Lmaj promast 71
S=c1[nH]cnc2scc(-c3ccccc3)c12	Lmaj promast 98.8
